Eight compounds from ChEMBL document CHEMBL3580610, “Design, Synthesis, and Evaluation of Thyronamine Analogues as Novel Potent Mouse Trace Amine Associated Receptor 1 (mTAAR1) Agonists” (J Med Chem, 2015) can be followed below.

Activity calls are given as the source filed them. The calls are words filed in the database; no cut-off is given here.

The test system of test [1] is Heart. The experiment in a line: Reduction in cardiac out put in male Wistar rat heart assessed as aortic and coronary flow after 30 mins by Cardiac perfusion technique. The class given is functional, tissue-based. The settings on record: 0.5 h. The method, boiled down: (§1)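 Male Wistar rats (275−300 g) were anesthetized with ether/air and given 1000 U heparin iv (femoral vein). The heart was excised and perfused as a working heart (atrial 20 cm, aortic 100 cm cannulae). After 5 min equilibration, it was perfused 60 min with buffer containing DMSO vehicle or escalating doses in DMSO. Cardiac output = aortic + coronary flow. 30-min values are expressed as % of baseline. IC50 from sigmoidal nonlinear regression; 3−7 hearts per group, mean ± SE.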

The subject of test [2] is Mus musculus. The experiment in a line: Induction of plasma glucose level in fasted CD1 mouse at 1.32 ug/kg, ip after 15 mins glucorefractometry relative to T0AM. In kind it is functional, organism-based. The essentials: (§2)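 Male CD-1 mice were fasted 4 h (8 to 12 h) and given a single ip dose (1.32, 4 or 11 μg·kg−1) or saline; n = 10 per group. Tail-vein blood glucose was read by glucorefractometer 15 min after injection. One-way ANOVA with Student−Newman−Keuls post hoc test, P < 0.05; mean ± SEM.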

In test [3] the target is Trace amine-associated receptor 1 (Mus musculus, UniProt Q923Y8). The experiment in a line: Agonist activity at mouse TAAR1 expressed in HEK293 cells coexpressing cAMP BRET biosensor assessed as induction of CAMP production after 20 mins by bioluminescence resonance energy transfer assay. In kind it is functional, cell-based. The method, boiled down: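 HEK-293 cells transiently transfected with mTAAR1 (or empty vector as control) plus EPAC cAMP BRET biosensor. Read started immediately after agonist addition, continuing ~20 min. IBMX 200 μM final present throughout. Initial screen at 10 μM; actives then run as dose-response. Emission read in 465−505 and 515−555 nm windows, acceptor/donor ratio taken. EC50 from nonlinear one-site fit; 4−6 independent experiments, mean ± SEM.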
Sequence of Trace amine-associated receptor 1 (Q923Y8 whole entry): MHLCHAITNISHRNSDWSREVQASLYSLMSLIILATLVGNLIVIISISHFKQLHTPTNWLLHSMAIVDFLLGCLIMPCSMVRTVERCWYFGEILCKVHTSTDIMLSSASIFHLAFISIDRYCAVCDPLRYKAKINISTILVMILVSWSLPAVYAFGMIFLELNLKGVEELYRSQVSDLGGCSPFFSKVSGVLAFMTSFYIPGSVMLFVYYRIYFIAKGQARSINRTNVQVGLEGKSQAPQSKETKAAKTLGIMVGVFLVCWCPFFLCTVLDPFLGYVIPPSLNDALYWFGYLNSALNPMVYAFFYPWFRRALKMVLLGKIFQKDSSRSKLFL

Test [4] deals with Trace amine-associated receptor 1 (Mus musculus) (UniProt Q923Y8). The test can be described thus: Agonist activity at mouse TAAR1 expressed in HEK293 cells coexpressing cAMP BRET biosensor assessed as induction of CAMP production after 20 mins by bioluminescence resonance energy transfer assay relative to control. In kind it is functional, cell-based. The essentials:
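Transient co-transfection of HEK-293 cells with mTAAR1 and the EPAC cAMP BRET biosensor; empty vector as control. Assayed with IBMX at 200 μM final. Screened at 10 μM, then dose-response on actives. Read-out is the acceptor/donor ratio from the 465−505 and 515−555 nm windows; time courses read for about 20 min after agonist addition. EC50 from nonlinear regression (one site specific binding); 4−6 independent experiments, mean ± SEM.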
(In BRET a luciferase serves as donor, and the signal depends on an acceptor being close.)

Test [5] has as its system Heart. The experiment in a line: Reduction in cardiac out put in male Wistar rat heart assessed as aortic and coronary flow at 20 to 40 uM after 30 mins by Cardiac perfusion technique. In kind it is functional, tissue-based. The essentials:
as §1

In test [6] the test system is Heart. The experiment in a line: Reduction in cardiac out put in male Wistar rat heart assessed as aortic and coronary flow at 40 uM within 10 mins by Cardiac perfusion technique relative to control. The class given is functional.
In test [7] the test system is Heart. The test can be described thus: Reduction in cardiac out put in male Wistar rat heart assessed as aortic and coronary flow measured as rate of duration of experiment at 40 uM by Cardiac perfusion technique. The class given is functional.
Test [8] has as its system Mus musculus. The test can be described thus: Induction of plasma glucose level in fasted CD1 mouse at 4 ug/kg, ip after 15 mins glucorefractometry relative to T1AM. The class given is functional, organism-based. The method, boiled down:
as §2

In general, IC50 refers to the concentration needed to halve the response being measured. One may read the EC50 as the concentration needed to bring the measured effect to its halfway point. By Emax is commonly meant the size of the effect at its maximum, as opposed to the concentration needed. Usually inhibition stands for how much of the control response was suppressed.

Sequence of Trace amine-associated receptor 1 (Mus musculus) (Q923Y8 whole entry): as above

Consider `Cc1cc(OCC(=O)O)ccc1Cc1ccc(N)cc1`, for which the IC50 in test [1] was found to be 30000 nM. The outcome in test [2] was Active.

Consider `Nc1ccc(Cc2ccc(OCC(=O)O)cc2)cc1`, for which the IC50 in test [1] was 30000 nM. Besides, the result in test [2] was inactive.

In the case of `NCCc1ccc(Oc2ccc(O)cc2)c(I)c1`, in test [3], the EC50 turned out to be 189 nM. In addition, the IC50 in test [1] worked out at 27000 nM.

For the compound `NCCOc1ccc(Cc2ccc(N)cc2)cc1`, the EC50 in test [3] worked out at 1700 nM. The Emax in test [4] worked out at 40%. For the same compound, in test [1], the IC50 stood at 34000 nM. The outcome in test [2] was inactive.

For the compound `Cc1cc(OCCN)ccc1Cc1ccc(N)cc1`, in test [3], the EC50 was 240 nM. In addition, the Emax in test [4] stood at 75%. Further, the inhibition entry in test [5] was “Active”. Also, the inhibition at 40 µM in test [6] stood at 60%. In addition, the Time in test [7] worked out at 1 h. Further, the IC50 in test [1] was determined as 30000 nM. Further, the result in test [8] was Active.

For the compound `NCCc1ccccc1` [PHENETHYLAMINE], the EC50 in test [3] came to 138 nM.

As for `NCCOc1ccc(Cc2ccc(O)cc2)cc1`, the EC50 in test [3] is 2200 nM. Moreover, the Emax in test [4] is 80%.

As to `NCCc1ccc(Cc2ccc(N)cc2)cc1`, the EC50 in test [3] worked out at 800 nM. The maximal response (Emax) in test [4] came out at 100%.
